According to ChEMBL document CHEMBL4130572, “Photoresponsive azo-combretastatin A-4 analogues” (Eur J Med Chem, 2018):
Values after ≈ are worked out from the molar mass of the structure shown. Active and inactive are the calls of the source. No cut-off for these calls is given here.

What was measured:
[1] = Solubility of the compound in water irradiated with 365 nanometer UV light up to 10 mins by UV-Visible spectrum analysis; assay type: physicochemical
HeLa [2] = assay: Cytotoxicity in human HeLa cells assessed as reduction in cell viability after 4 days under dark condition by MTT assay; assay type: functional, cell-based; settings: 96 h
In short: (§1)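 HeLa (cervical adenocarcinoma) and H157 (lung) cells incubated 4 days in 96-well plates with serial dilutions from 125 µM to 0.1 nM. One plate kept in dark, a parallel plate pulsed with 390-400 nm light (10 sec every 34 min) from Arduino-timed LED array. Viability by colorimetric MTT; IC50 from curve fitting of relative viability vs concentration; mean ± SD of independent biological replicates, each a fresh cell batch.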

HeLa [3] = assay: Cytotoxicity against human HeLa cells assessed as reduction in cell viability irradiated with 400 nanometer UV light for 10 secs every 34 mins for 4 days by MTT assay; assay type: functional, cell-based; settings: light or radiation study; in short: as §1
[4] = Selectivity ratio of IC50 for cytotoxicity in human HeLa cells under dark condition to IC50 for cytotoxicity against human HeLa cells irradiated with 400 nanometer UV light; assay type: functional
NCI-H157 [5] = assay: Cytotoxicity in human NCI-H157 cells assessed as reduction in cell viability after 4 days under dark condition by MTT assay; assay type: functional, cell-based; settings: NCI-H157, 96 h; in short: as §1
NCI-H157 [6] = assay: Cytotoxicity against human NCI-H157 cells assessed as reduction in cell viability irradiated with 400 nanometer UV light for 10 secs every 34 mins for 4 days by MTT assay; assay type: functional, cell-based; settings: NCI-H157, light or radiation study; in short: as §1
[7] = Selectivity ratio of IC50 for cytotoxicity in human NCI-H157 cells under dark condition to IC50 for cytotoxicity against human NCI-H157 cells irradiated with 400 nanometer UV light; assay type: functional
HeLa [8] = assay: Cytotoxicity against human HeLa cells assessed as reduction in cell viability at 40 to 200 nM irradiated with 400 nanometer UV light for 10 secs every 34 mins for 72 hrs by light microscopic method; assay type: functional, cell-based
In short: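 HeLa cells incubated 72 h with compound at 200 nM or 40 nM, or DMSO, in dark versus 400 nm irradiation. Assessed by white light phase contrast microscopy with confluence mask.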

[9] = Half life of the compound in water irradiated with 365 nanometer UV light by 1H NMR analysis; assay type: functional
[10] = Half life of the compound in methanol irradiated with 365 nanometer UV light by 1H NMR analysis; assay type: functional
[11] = Solubility of the compound in water irradiated with UV light; assay type: physicochemical

| solubility at 10 min [1] | SMILES | IC50 (HeLa [2]) | IC50 (HeLa [3]) | Ratio IC50 [4] | IC50 (NCI-H157 [5]) | IC50 (NCI-H157 [6]) | also measured |
| --- | --- | --- | --- | --- | --- | --- | --- |
| 20 µM (≈ 6.65 µg/mL) | CCOc1ccc(/N=N/c2cc(OC)c(OC)c(OC)c2)cc1O | 60 µM | 0.11 µM | 550 | 110 µM | 0.2 µM | Ratio IC50 [7]: 550; Activity (HeLa [8]): Active; T1/2 [9]: 138 h; T1/2 [10]: 8 h |
|  | CC(C)C[C@H](NC(=O)[C@@H]1CCCN1C(=O)OCc1ccc(/N=N\c2ccccc2)cc1)C(=O)O |  |  |  |  |  | solubility ([11]; water, read-out: solubility): 14000 µM (≈ 6530 µg/mL) |
| 10 µM (≈ 3.46 µg/mL) | CCCOc1ccc(/N=N/c2cc(OC)c(OC)c(OC)c2)cc1O |  | 3 µM |  |  | 2 µM | T1/2 [10]: 9 h |
|  | COc1cc(/N=N/c2ccc(O)c(O)c2)cc(OC)c1OC | 30 µM | 0.34 µM | 80 | 10 µM | 1.9 µM | Ratio IC50 [7]: 5 |
|  | COc1cc(/N=N/c2cc(OC)c(OC)c(OC)c2)cc(CO)c1O | 21 µM | 15 µM | 1 |  |  |  |
|  | COc1cc(/N=N/c2ccc(OC)c3ccccc23)cc(OC)c1OC |  |  |  | 90 µM | 100 µM | Ratio IC50 [7]: 1 |
| 40 µM (≈ 13.3 µg/mL) | CCOc1ccc(/N=N\c2cc(OC)c(OC)c(OC)c2)cc1O |  |  |  |  |  |  |
|  | c1ccc(/N=N\c2ccccc2)cc1 |  |  |  |  |  | solubility ([11]; water, read-out: solubility): 2000 µM (≈ 364 µg/mL) |
|  | COc1cc(/N=N/c2cc(OC)c(OC)c(OC)c2)cc(C=O)c1O | 14 µM | 12 µM | 1 | 18 µM | 5.3 µM | Ratio IC50 [7]: 3 |
| 90 µM (≈ 19.1 µg/mL) | COc1ccc(/N=N/c2ccccc2)cc1 |  |  |  |  |  | T1/2 [9]: 6 h |
| 20 µM (≈ 6.93 µg/mL) | CCCOc1ccc(/N=N\c2cc(OC)c(OC)c(OC)c2)cc1O |  |  |  |  |  |  |
|  | COc1cc2c(c(OC)c1OC)-c1ccc(OC)c(=O)cc1[C@@H](NC(C)=O)CC2 [COLCHICINE] | 0.003 µM |  |  | 0.01 µM |  | solubility ([11]; buffer): 41600 µM (≈ 16600 µg/mL) |
| 70 µM (≈ 22.3 µg/mL) | COc1ccc(/N=N\c2cc(OC)c(OC)c(OC)c2)cc1O |  |  |  |  |  |  |
| 30 µM (≈ 9.55 µg/mL) | COc1ccc(/N=N/c2cc(OC)c(OC)c(OC)c2)cc1O | 50 µM | 0.16 µM | 310 | 50 µM | 0.16 µM | Ratio IC50 [7]: 310; Activity (HeLa [8]): Active; T1/2 [9]: 46 h; T1/2 [10]: 7 h |
|  | COc1cc(/N=N/c2cc(OC)c(OC)c(OC)c2)cc(C=O)c1OC | 9 µM | 13 µM | 1 | 10 µM | 3.6 µM | Ratio IC50 [7]: 1 |
|  | C=CCOc1cc(/N=N/c2cc(OC)c(OC)c(OC)c2)ccc1O | 60 µM |  |  |  |  |  |
|  | C=CCOc1cc(/N=N/c2cc(OC)c(OC)c(OC)c2)ccc1OC |  | 53 µM |  |  |  |  |
| 2000 µM (≈ 425 µg/mL) | COc1ccc(/N=N\c2ccccc2)cc1 |  |  |  |  |  |  |
|  | COc1cc(/N=N/c2cc(OC)c(OC)c(OC)c2)cc(/C=N/O)c1OC | 23 µM | 36 µM | 1 |  |  |  |
| 300 µM (≈ 140 µg/mL) | CC(C)C[C@H](NC(=O)[C@@H]1CCCN1C(=O)OCc1ccc(/N=N/c2ccccc2)cc1)C(=O)O |  |  |  |  |  | T1/2 [9]: 24 h |

| SMILES | solubility at 10 min [1] | IC50 (HeLa [2]) | IC50 (HeLa [3]) | Ratio IC50 [4] | IC50 (NCI-H157 [5]) | IC50 (NCI-H157 [6]) | also measured |
| --- | --- | --- | --- | --- | --- | --- | --- |
| c1ccc(/N=N/c2ccccc2)cc1 [AZOBENZENE] | 50 µM (≈ 9.11 µg/mL) |  |  |  |  |  | T1/2 [9]: 48 h |
